Experiments:
[1] = target: T1, Protein farnesyltransferase (Homo sapiens, UniProt P49354+P49356); test: Inhibitory activity against Ha-Ras processing in COS7 cells; format: functional, cell-based, COS-7
[2] = target: T1, Protein farnesyltransferase; test: Inhibitory activity against farnesyltransferase quantified by SPA assay; format: protein-complex assay
[3] = Bioavailability in mice; format: ADME, organism-based; details: mouse, in vivo
[4] = Cmax in mice at 10 mg/kg, po; format: ADME, organism-based; parameters: dose 10 mg/kg, route oral; details: mouse, in vivo
Mus musculus = test: AUC in mice at 10 mg/kg, po; format: ADME, organism-based, Plasma; parameters: dose 10 mg/kg, route oral; details: in vivo
[5] = target: Geranylgeranyl transferase type I (Homo sapiens, UniProt P49354+P53609); test: Inhibitory activity against Geranylgeranyltransferase 1; format: protein-complex assay
[6] = target: T1, Protein farnesyltransferase; test: Inhibitory activity against Farnesyltransferase quantified by modified SPA assay with improved sensitivity; format: protein-complex assay
In short: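 Scintillation proximity assay, high-sensitivity version. Purified FTase (30 pM final) was pre-incubated with inhibitor or DMSO control (5% v/v final) for 15 min at room temperature. The reaction was started with biotin-CVLS (100 nM final) and run for 60 min at 37 °C. It was quenched with a cold suspension of 250 mM EDTA pH 8.0, 0.5% BSA and SPA beads, then the IC50 was determined.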

Liver microsomes = test: Metabolic stability in rat liver microsome; format: ADME
In short: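 Rat liver microsomes (cytochrome P450 content 6.7 µM) incubated 60 min at 37 °C with compound at 10 µM, KPi pH 7.4 and freshly prepared NADPH, in 1.0 ml final. Read-out is percent of compound remaining.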

| SMILES | IC50 [1] [nM] | IC50 [2] [nM] | also measured |
| --- | --- | --- | --- |
| Cn1cnc(CCNC(=O)C2CN(C3c4ccc(Cl)cc4CCc4cc(Br)cnc43)CCN2C(=O)NC2CCCCC2)c1 (configuration not stated) | 91 | 26 | – |
| CC(C)(C)NC(=O)N1CCN(C2c3ccc(Cl)cc3CCc3cc(Br)cnc32)CC1C(=O)NCc1cccnc1 (configuration not stated) | 54 | 15 | – |
| CC(C)(C)CC(=O)N1CCN(C2c3ccc(Cl)cc3CCc3cc(Br)cnc32)CC1C(=O)NCc1cccnc1 (configuration not stated) | 120 | 12 | – |
| O=C(NCc1cccnc1)C1CN(C2c3ccc(Cl)cc3CCc3cc(Br)cnc32)CCN1C(=O)NC1CC1 (configuration not stated) | 260 | 51 | – |
| CCCCC(=O)N1CCN(C2c3ccc(Cl)cc3CCc3cc(Br)cnc32)CC1C(=O)Nc1cccnc1 (configuration not stated) | 100 | 18 | – |
| CCCCC(=O)N1CCN(C2c3ccc(Cl)cc3CCc3cc(Br)cnc32)CC1C(=O)NCc1ccc[n+]([O-])c1 (configuration not stated) | > 200 | – | – |
| CCOCC(=O)N1CCN(C2c3ccc(Cl)cc3CCc3cc(Br)cnc32)CC1C(=O)NCc1cccnc1 (configuration not stated) | 160 | 21 | – |
| O=C(NCc1cccnc1)C1CN(C2c3ccc(Cl)cc3CCc3cc(Br)cnc32)CCN1C(=O)C1CCCC1 (configuration not stated) | 65 | 17 | – |
| O=C(O)CCCC(=O)N1CCN(C2c3ccc(Cl)cc3CCc3cc(Br)cnc32)CC1C(=O)NCc1cccnc1 (configuration not stated) | > 200 | 7 | – |
| O=C(Nc1nncs1)C1CN(C2c3ccc(Cl)cc3CCc3cc(Br)cnc32)CCN1C(=O)NC1CCCCC1 (configuration not stated) | > 10000 | 490 | – |
| Cc1noc(C)c1CNC(=O)C1CN(C2c3ccc(Cl)cc3CCc3cc(Br)cnc32)CCN1C(=O)NC1CCCCC1 (configuration not stated) | – | 760 | – |
| CCCCC(=O)N1CCN(C2c3ccc(Cl)cc3CCc3cc(Br)cnc32)CC1C(=O)Nc1cc(C)no1 (configuration not stated) | > 4500 | 560 | – |
| CCCCC(=O)N1CCN(C2c3ccc(Cl)cc3CCc3cc(Br)cnc32)CC1C(=O)NCc1c[nH]cn1 (configuration not stated) | 210 | 45 | – |
| CCCCC(=O)N1CCN(C2c3ccc(Cl)cc3CCc3cc(Br)cnc32)CC1C(=O)Nc1cnccn1 (configuration not stated) | 570 | 190 | – |
| CC(C)NC(=O)N1CCN(C2c3ccc(Cl)cc3CCc3cc(Br)cnc32)CC1C(=O)NCc1cccnc1 (configuration not stated) | 140 | 47 | – |
| Cc1ccc(CNC(=O)C2CN(C3c4ccc(Cl)cc4CCc4cc(Br)cnc43)CCN2C(=O)NC2CCCCC2)cn1 (configuration not stated) | 550 | 61 | – |
| CCCCC(=O)N1CCN(C2c3ccc(Cl)cc3CCc3cc(Br)cnc32)CC1C(=O)NCc1ncc[nH]1 (configuration not stated) | > 200 | 80 | – |
| CC(=O)CCCC(=O)N1CCN(C2c3ccc(Cl)cc3CCc3cc(Br)cnc32)CC1C(=O)NCc1cccnc1 (configuration not stated) | 54 | 8.4 | – |
| CCCCC(=O)N1CCN(C2c3ccc(Cl)cc3CCc3cc(Br)cnc32)CC1C(=O)NCCc1c[nH]cn1 (configuration not stated) | 60 | – | – |
| O=C(NCc1cccnc1)C1CN(C2c3ccc(Cl)cc3CCc3cc(Br)cnc32)CCN1C(=O)C1CCCCCC1 (configuration not stated) | 85 | 12 | – |
| CCCNC(=O)N1CCN(C2c3ccc(Cl)cc3CCc3cc(Br)cnc32)CC1C(=O)NCc1cccnc1 (configuration not stated) | 59 | 19 | – |
| CC(C)(C)OC(=O)N1CCN(C2c3ccc(Cl)cc3CCc3cc(Br)cnc32)CC1C(=O)NCc1cccnc1 (configuration not stated) | > 200 | 22 | – |
| CCCCC(=O)N1CCN(C2c3ccc(Cl)cc3CCc3cc(Br)cnc32)CC1C(=O)NCc1cccnc1 (configuration not stated) | 64 | 5.7 | – |
| CCCCCC(=O)N1CCN(C2c3ccc(Cl)cc3CCc3cc(Br)cnc32)CC1C(=O)NCc1cccnc1 (configuration not stated) | 75 | 8 | – |
| COC(=O)CCCCC(=O)N1CCN(C2c3ccc(Cl)cc3CCc3cc(Br)cnc32)CC1C(=O)NCc1cccnc1 (configuration not stated) | 62 | 7.9 | – |
| COCCC(=O)N1CCN(C2c3ccc(Cl)cc3CCc3cc(Br)cnc32)CC1C(=O)NCc1cccnc1 (configuration not stated) | 100 | 20 | – |

Continued by falling IC50 [1], values first:

| IC50 [1] [nM] | IC50 [2] [nM] | SMILES | also measured |
| --- | --- | --- | --- |
| 53 | 10 | O=C(NCc1cccnc1)C1CN(C2c3ccc(Cl)cc3CCc3cc(Br)cnc32)CCN1C(=O)NCC1CCCCC1 (configuration not stated) | – |
| 52 | 8 | CC(C)CNC(=O)N1CCN(C2c3ccc(Cl)cc3CCc3cc(Br)cnc32)CC1C(=O)NCc1cccnc1 (configuration not stated) | – |
| 52 | 9.1 | O=C(NCc1cccnc1)C1CN(C2c3ccc(Cl)cc3CCc3cc(Br)cnc32)CCN1C(=O)NC1CCCCCC1 (configuration not stated) | – |
| 50 | 7.3 | CC(C)CC(=O)N1CCN(C2c3ccc(Cl)cc3CCc3cc(Br)cnc32)CC1C(=O)NCc1cccnc1 (configuration not stated) | – |
| 49 | 8 | CC(=O)CCCCC(=O)N1CCN(C2c3ccc(Cl)cc3CCc3cc(Br)cnc32)CC1C(=O)NCc1cccnc1 (configuration not stated) | – |
| 47 | 11 | CC(=O)CCC(=O)N1CCN(C2c3ccc(Cl)cc3CCc3cc(Br)cnc32)CC1C(=O)NCc1cccnc1 (configuration not stated) | – |
| 45 | 9.1 | CCCCNC(=O)N1CCN(C2c3ccc(Cl)cc3CCc3cc(Br)cnc32)CC1C(=O)NCc1cccnc1 (configuration not stated) | – |
| 38 | 20 | O=C(NCc1cccnc1)C1CN(C2c3ccc(Cl)cc3CCc3cc(Br)cnc32)CCN1C(=O)CCC1CCCCC1 (configuration not stated) | – |
| 28 | 14 | O=C(NCc1cccnc1)C1CN(C2c3ccc(Cl)cc3CCc3cc(Br)cnc32)CCN1C(=O)NC1CCCC1 (configuration not stated) | – |
| 20 | 14 | O=C(NCCCN1CCCC1=O)C1CN(C2c3ccc(Cl)cc3CCc3cc(Br)cnc32)CCN1C(=O)NC1CCCCC1 (configuration not stated) | – |
| 18 | 7 | O=C(NCCc1c[nH]cn1)C1CN(C2c3ccc(Cl)cc3CCc3cc(Br)cnc32)CCN1C(=O)NC1CCCCC1 (configuration not stated) | – |
| 13 | 7.3 | Cn1cncc1CCNC(=O)C1CN(C2c3ccc(Cl)cc3CCc3cc(Br)cnc32)CCN1C(=O)NC1CCCCC1 (configuration not stated) | – |
| 11 | 13 | CN(C)C(=O)CCC(=O)N1CCN(C2c3ccc(Cl)cc3CCc3cc(Br)cnc32)CC1C(=O)NCc1cccnc1 (configuration not stated) | – |
| 9.7 | 13 | O=C(NCCCc1c[nH]cn1)C1CN(C2c3ccc(Cl)cc3CCc3cc(Br)cnc32)CCN1C(=O)NC1CCCCC1 (configuration not stated) | – |
| 8.6 | 5.5 | O=C(NCc1cccnc1)C1CN(C2c3ccc(Cl)cc3CCc3cc(Br)cnc32)CCN1C(=O)NC1CCCCC1 (configuration not stated) | – |
| 4.2 | 4.5 | O=C(NCCCn1ccnc1)C1CN(C2c3ccc(Cl)cc3CCc3cc(Br)cnc32)CCN1C(=O)NC1CCCCC1 (stereo in doubt; 41) | – |
| 1.2 | 2 | O=C(NCCCn1ccnc1)C1CN(C2c3ccc(Cl)cc3CCc3cc(Br)cnc32)CCN1C(=O)NC1CCCCC1 (stereo in doubt; 41a) | IC50 [6]: 0.1 nM; Stability (Liver microsomes): > 95%; IC50 [5]: 22000 nM |
| 0.56 | 1.5 | O=C(NCCCn1ccnc1)C1CN(C2c3ccc(Cl)cc3CCc3cc(Br)cnc32)CCN1C(=O)NC1CCCCC1 (stereo in doubt; 41b) | bioavailability [3]: 10.6%; Cmax [4]: 2550 nM; AUC (Mus musculus): 1660 ng·h/mL; IC50 [5]: > 10000 nM |

Reference: ChEMBL document CHEMBL1149394, “Guiding farnesyltransferase inhibitors from an ECLiPS library to the catalytic zinc” (Bioorg Med Chem Lett, 2006)
